Paper PMC7048954 (Drug Design, Development and Therapy, 2020)

Columns and labels:
NS3 protease [1] = conditions: compared with bilirubin; cited from earlier work
NS3 protease [2] = conditions: less effective for genotype 3; cited from earlier work
[3] = system: HCV replicon (Huh 5.15NS, sub-genomic HCV RNA genotype 1b); test: HCV RNA replication in replicon cells, real-time RT-PCR; assay type: cell-based; conditions: Hepatitis C virus, GETYPE1B, read-out: inhibition in replicon assays
Method in brief: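 Huh 5.15NS cells carrying subgenomic genotype 1b HCV RNA were seeded, left to attach overnight and treated in log phase for 48 h with compound (DMSO stock diluted into medium) or vehicle. Total RNA was extracted with Trizol and DNase-treated, then HCV RNA was measured by SYBR green real-time RT-PCR using ΔCT against GAPDH. EC50 came from sigmoidal regression, with 3–5 determinations per point and a known NS3-4A inhibitor as positive control.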

Huh 5.15 replicon cells = test: MTT assay of cellular viability and proliferation; assay type: cell-based, human
Method in brief: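 Replicon cells were seeded semi-confluent, attached overnight, then given compound at 10 or 20 μM or vehicle, in triplicate or quadruplicate. MTT was added at 24 and 48 h and absorbance read at 570 nm. Blanks containing vehicle plus compound were subtracted, and viable cells were expressed relative to vehicle controls.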

[4] = target: NS3-4A protease A156T mutant (Hepatitis C virus genotype 1b, UniProt P26663, A1182T); test: Mutant recombinant NS3-4A protease fluorometric assay, A156T; assay type: biochemical, HCV; conditions: A156T vs WT
Method in brief: (§1)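 Recombinant wild-type and mutant NS3-4A proteases were run side by side in a SensoLyte FRET assay across a range of compound concentrations. Excitation/emission of 591/622, 490/520 or 340/490 nm was chosen empirically for each compound, and parallel compound-only wells corrected for autofluorescence. Compound came from DMSO stock diluted into assay buffer, with vehicle controls.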

[5] = system: HCV proteins NS3-4A and core; test: Western blot for HCV proteins in infected Huh 7.5 cells and Huh 5.15NS replicons; assay type: cell-based; conditions: MPP 10 µM; J6/JFH infected Huh 7.5 cells 48 hrs, Huh 5.15NS replicons 24 hrs
Method in brief: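 Cells in log phase were treated with compound, then lysed. HCV proteins were detected by Western blot with anti-NS3-4A antibodies and enhanced chemiluminescence.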

[6] = target: NS3-4A protease T54A mutant (Hepatitis C virus genotype 1b, UniProt P26663, T1080A); test: Mutant recombinant NS3-4A protease fluorometric assay, T54A; assay type: biochemical, HCV; conditions: T54A vs WT
Method in brief: as §1

[7] = target: NS3-4A protease V36M mutant (Hepatitis C virus genotype 1b, UniProt P26663, V1062M); test: Mutant recombinant NS3-4A protease fluorometric assay, V36M; assay type: biochemical, HCV; conditions: V36M vs WT
Method in brief: as §1

[8] = target: HCV NS3-4A protease genotype 1B (Hepatitis C virus genotype 1b, UniProt P26663); test: Recombinant NS3-4A protease FRET assay; assay type: biochemical; conditions: compared with biliverdin

## C=CC1=C(C)/C(=C/C2=NC(=C\c3[nH]c(/C=C4\NC(=O)C(C)=C4C=C)c(C)c3CCC(=O)O)/C(CCC(=O)O)=C2C)NC1=O [BV, biliverdin]
NS3 protease [1]
  IC50 for NS3 protease, fold less than BR: 30 fold

## C=C[C@@H]1C[C@]1(NC(=O)[C@@H]1C[C@@H]2CN1C(=O)[C@H](C(C)(C)C)NC(=O)O[C@@H]1C[C@H]1CCCCCc1nc3ccc(OC)cc3nc1O2)C(=O)NS(=O)(=O)C1CC1 [grazoprevir]
NS3 protease [2]
  difference in Ki, genotype 3 as compared to genotype 1: 90 fold

## CC(C)(C)OC(=O)N[C@H]1CCCCC/C=C\[C@@H]2C[C@@]2(C(=O)NS(=O)(=O)C2CC2)NC(=O)[C@@H]2C[C@@H](OC(=O)N3Cc4cccc(F)c4C3)CN2C1=O [Danoprevir, reference compound]
[3]
  inhibition at 0.01 µM: 80 to 90%
Huh 5.15 replicon cells; 24 or 48 hrs, concentrations equivalent or in excess of EC50
  effects on viable cells: little if any effects

## C=CC1=C(C)C2=Cc3c(C=C)c(C)c4[n]3[Zn][n]3c(c(C)c(CCC(=O)O)c3=CC3=NC(=C4)C(C)=C3CCC(=O)O)=CC1=N2 [ZnPP, Zn protoporphyrin]
[4]
  inhibition of mutant protease compared to wild-type enzyme: same fidelity as the wild-type enzyme
[5]
  expression of HCV proteins NS3-4A and core (Western blot): decreased expression
[6]
  inhibition of mutant protease compared to wild-type enzyme: same fidelity as the wild-type enzyme
Huh 5.15 replicon cells; 10 or 20 μM, 24 and 48 hrs intervals
  reduction of the amount of viable cells: 40–50%
[7]
  inhibition of mutant protease compared to wild-type enzyme: same fidelity as the wild-type enzyme
[8]
  Ki, fold stronger than biliverdin: 10–20 fold

## C=CC1=C(C)c2cc3[n-]c(cc4[n-]c(cc5nc(cc1n2)C(C)=C5C=C)c(C)c4CCC(=O)O)c(CCC(=O)O)c3C.[Fe+2] [FePP, Iron protoporphyrin]
Huh 5.15 replicon cells; 10 or 20 μM, by 48 hrs
  reduction of viable cells: 12–19%
